The text below walks through data of ChEMBL document CHEMBL1145417, “Cytotoxic clerodane diterpenoids from fruits of Casearia grewiifolia” (J Nat Prod, 2007).

What is called IC50 is the concentration that inhibits the measured activity by half. A high value points to a need for much substance.

Values after ≈ are worked out from the molar mass of the structure shown. Active and inactive are the calls of the source. The rule behind the calls is not given here.

Common to all, as to assay type: functional, cell-based
The subject of one test is KB. Kind of test: Cytotoxicity against human KB cells. The procedure, abridged: (§1)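 Colorimetric cytotoxicity assay following Skehan and co-workers' method. The cells were human KB (epidermoid carcinoma of the mouth), BC1 (breast cancer) and NCI-H187 (small cell lung cancer). Ellipticine and doxorubicin were the reference compounds.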
A short description of test [1]: (§2) Cytotoxicity against human BC1 cells. Put shortly: as §1
The test system of a further test is NCI-H187. In words: Cytotoxicity against human NCI-H187 cells. Put shortly: as §1
In another test the test system is BC1. The description is as §2. The procedure, abridged: as §1

`C=C/C(C)=C\C[C@]1(C)[C@H](C)CC[C@@]23C(=C[C@H](OC(=O)CCC)C[C@@H]12)[C@@H](OC(C)=O)O[C@H]3OC(C)=O` (relative stereo) [CASEARGREWINS E]: the half-inhibitory concentration (IC50) with KB turned out to be 0.66 µg/mL (≈ 1.35 µM); in test [1], 0.91 µg/mL (≈ 1.86 µM); in the test on NCI-H187, 0.15 µg/mL (≈ 0.307 µM).
`C=C/C(C)=C\C[C@]1(C)[C@H](C)C[C@H](O)[C@@]23C(=C[C@H](OC(=O)CCC)C[C@@H]12)[C@@H](OC(C)=O)O[C@H]3OC(C)=O` (relative stereo) [CASEARGREWINS F]: the outcome in the test on KB was inactive. In addition, the concentration for half-maximal inhibition (IC50) in test [1] was found to be 0.2 µg/mL (≈ 0.396 µM); in the test on NCI-H187, 4.72 µg/mL (≈ 9.35 µM).
For `C=C/C(C)=C\C[C@]1(C)[C@H](C)C[C@H](O)[C@@]23C(=C[C@H](OC(=O)CCC)C[C@@H]12)[C@@H](OC)O[C@H]3OC(C)=O` (relative stereo) [CASEARGREWINS G], the values for the IC50 (in the test with KB; in test [1]; with NCI-H187) were 0.67 µg/mL (≈ 1.41 µM), 3.97 µg/mL (≈ 8.33 µM) and 5.57 µg/mL (≈ 11.7 µM), respectively.
The matching figures for `C=C/C(C)=C\C[C@]1(C)[C@H](C)CC[C@@]23C(=C[C@H](OC(=O)CCCCC)C[C@@H]12)[C@@H](OC(C)=O)O[C@H]3OC(C)=O` (relative stereo) [CASEARGREWINS H]: 0.88 µg/mL (≈ 1.7 µM), 0.21 µg/mL (≈ 0.406 µM) and 0.54 µg/mL (≈ 1.05 µM).
As to `C=C/C(C)=C\C[C@]1(C)[C@H](C)C[C@H](O)[C@@]23C(=C[C@H](OC(=O)CCCCC)C[C@@H]12)[C@@H](OC(C)=O)O[C@H]3OC(C)=O` (relative stereo) [CASEARGREWINS I], the values for the IC50 (in the test with KB; in test [1]; in the test with NCI-H187) were 3.04 µg/mL (≈ 5.71 µM), 0.36 µg/mL (≈ 0.676 µM) and 0.33 µg/mL (≈ 0.62 µM), respectively.
Regarding `C=C/C(C)=C\C[C@]1(C)[C@H](C)C[C@H](O)[C@@]23C(=C[C@H](OC(=O)CCCCC)C[C@@H]12)[C@@H](OC)O[C@H]3OC(C)=O` (relative stereo) [CASEARGREWINS J], the outcome with KB was inactive. Further, the figures for the 50% inhibitory concentration (IC50) (in test [1]; in the test with NCI-H187) were 0.99 µg/mL (≈ 1.96 µM) and 1.22 µg/mL (≈ 2.42 µM), respectively.
Taken in the same sequence, the figures for `C=C/C(C)=C\C[C@]1(C)[C@H](C)[C@@H](O)[C@H](O)[C@@]23C(=C[C@H](OC(=O)CCCCC)C[C@@H]12)[C@@H](OC)O[C@H]3OC(C)=O` (relative stereo) [CASEARGREWINS K] were “inactive”, 3.4 µg/mL (≈ 6.53 µM) and 5.11 µg/mL (≈ 9.81 µM).
Take `C=C/C(C)=C\C[C@]1(C)[C@H](C)C[C@H](O)[C@@]23C(=C[C@H](OC(=O)CC(C)C)C[C@@H]12)[C@@H](OC(C)=O)O[C@H]3OC(C)=O` (relative stereo) [CASEARGREWINS L]: the IC50 is 6 µg/mL (≈ 11.6 µM) in the test with KB and 0.32 µg/mL (≈ 0.617 µM) in the test with NCI-H187. Also, in the test with BC1, the outcome was inactive.
For the compound `COc1cccc2c1C(=O)c1c(O)c3c(c(O)c1C2=O)C[C@@](O)(C(=O)CO)C[C@@H]3O[C@H]1C[C@H](N)[C@H](O)[C@H](C)O1` [DOXORUBICIN], the figures for the IC50 (in the test on KB; in test [1]; in the test with NCI-H187) were 0.23 µg/mL (≈ 0.423 µM), 0.13 µg/mL (≈ 0.239 µM) and 0.048 µg/mL (≈ 0.0883 µM), respectively.
On to `Cc1c2ccncc2c(C)c2c1[nH]c1ccccc12` [ELLIPTECINE], for which the IC50 came out at 0.67 µg/mL (≈ 2.72 µM) in the test on KB and 0.13 µg/mL (≈ 0.528 µM) in test [1].
`C=C/C(C)=C\C[C@]1(C)[C@H](C)[C@@H](O)[C@H](O)[C@@]23C(=C[C@H](OC(=O)CC(C)C)C[C@@H]12)[C@@H](OC(C)=O)O[C@H]3OC(C)=O` [ESCULENTIN B]: the result with KB was inactive. Also, the half-inhibitory concentration (IC50) was 0.17 µg/mL (≈ 0.318 µM) in test [1] and 0.68 µg/mL (≈ 1.27 µM) in the test with NCI-H187.
